Series [1] is described as follows: folding enthalpy; higher = less favourable; fluorescence melt of hairpins on a sequencing array, two-state fit. The settings on record: sodium 0.088 M. The procedure, abridged: (§1)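 Library hairpins on a sequenced MiSeq flow cell carried annealed Cy3 and quencher oligos, and their Cy3 fluorescence was imaged in 50 mM Na-HEPES pH 8.0 with 25 mM NaCl, in 2.5 °C steps up to 60 °C. Signals were normalised to Cy3 before quenching and to control constructs. Melting temperature and folding enthalpy were obtained from bootstrapped two-state fits, combined by inverse-variance weighting across four replicates, and the fitted temperatures were then raised by 9.35 °C to match UV melts.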

The nature of series [2]: melting temperature; fluorescence melt of hairpins on a sequencing array, two-state fit, raised by 9.35 °C to match UV melts. The settings on record: sodium 0.088 M. The procedure, abridged:
as §1

With GCTGGGGAAACCCAGC ((((((....)))))), the folding enthalpy in series [1] is -37.5 kcal/mol. Besides, the Tm in series [2] came out at 69.3 °C.

With GGAAATGGAAACATCTCC (((.(((....))).))), the folding enthalpy in series [1] was -9.93 kcal/mol. In addition, the Tm in series [2] amounted to 25.1 °C.

Turning to GCGTTTTACGC ((((...)))), in series [1], the folding enthalpy is -23 kcal/mol. The Tm in series [2] was determined as 60.6 °C.

As to GTTGACGGAAACGTCGAC ((.((((....)))).)), the folding enthalpy in series [1] was -43.4 kcal/mol. In addition, the Tm in series [2] was found to be 54.8 °C.

GCGAATCCTCGC ((((....)))): the folding enthalpy in series [1] is -24.5 kcal/mol. Further, the Tm in series [2] amounted to 46.3 °C.

Take GATCAGTGTACTGATC ((((((....)))))): in series [1], the folding enthalpy is -33.1 kcal/mol. For the same sequence, the Tm in series [2] amounted to 59.1 °C.

GAACAGGGAAACCTGCTC ((.((((....)))).)): the folding enthalpy in series [1] was -18.8 kcal/mol. In addition, in series [2], the Tm was found to be 37.1 °C.

As to GCATAGCGAAAGCGGTGC (((..((....))..))), the folding enthalpy in series [1] was -32.6 kcal/mol. Moreover, the Tm in series [2] turned out to be 63.6 °C.

As to GTTGCACGAAAGTGGAAC (((.(((....))).))), the folding enthalpy in series [1] was -35.5 kcal/mol. Moreover, the Tm in series [2] was 56.6 °C.

On to GTAAACGAAAGTTGTTAC ((((((....)))..))), for which the folding enthalpy in series [1] is -10.1 kcal/mol. Further, the Tm in series [2] was 23.7 °C.

As to GCACTCTCGAAAGAGTGC (((..(((....)))))), the folding enthalpy in series [1] was -45.9 kcal/mol. The Tm in series [2] amounted to 65 °C.

For GCGCCGCCGAAAGGCCGC (((..(((....)))))), in series [1], the folding enthalpy was -15.2 kcal/mol. Moreover, in series [2], the Tm is 56.3 °C.

GTTGGCGAAAGCCGTAAC ((((((....)))..))): in series [1], the folding enthalpy is -9.54 kcal/mol. In addition, in series [2], the Tm turned out to be 33.4 °C.

As to GTGGAGGGAAACCTCTAC ((.((((....)))).)), in series [1], the folding enthalpy is -25.7 kcal/mol. In series [2], the Tm worked out at 46.7 °C.

Consider CGCATCGGAAACGAAGCG (((.(((....))).))), for which the folding enthalpy in series [1] was -31.2 kcal/mol. In addition, in series [2], the Tm was 51.7 °C.

In the case of GTGATGCGAAAGCACAC (((.(((....)))))), the folding enthalpy in series [1] is -25.8 kcal/mol. The Tm in series [2] is 53.5 °C.

In the case of GAGCCGGGAAACCGACCC (.(.(((....))).).), the folding enthalpy in series [1] is -13.9 kcal/mol. Moreover, the Tm in series [2] was determined as 30.1 °C.

Regarding GAGCACGAAAGTGTTCTC ((((((....)))..))), the folding enthalpy in series [1] was -25.5 kcal/mol. The Tm in series [2] was 52.1 °C.

Take GAAGTCGGAAACGGCTTC ((((.((....)).)))): in series [1], the folding enthalpy was -39.7 kcal/mol. In addition, the Tm in series [2] was 54.5 °C.

GTGCGTACGAAAGTACAC (((..(((....)))))): in series [1], the folding enthalpy was -10.5 kcal/mol. Also, the Tm in series [2] turned out to be 54.1 °C.

For GACTAGGGAAACTTAGTC (((((.(....).))))), in series [1], the folding enthalpy is -30.1 kcal/mol. Further, in series [2], the Tm was 37.9 °C.

For the sequence GAAGTAGGAAACCACTTC (((((.(....).))))), the folding enthalpy in series [1] was -24.7 kcal/mol. Further, the Tm in series [2] turned out to be 34.8 °C.

As for GACTAGGGAAACCTGGTC (((.(((....))).))), the folding enthalpy in series [1] was -35.7 kcal/mol. In addition, the Tm in series [2] came out at 46.7 °C.

As for GATCGTACGCACGATC ((((((....)))))), in series [1], the folding enthalpy was -37.4 kcal/mol. The Tm in series [2] came to 55.1 °C.

As to GCGAGGCGAAAGCCCTGC ((..(((....)))..)), the folding enthalpy in series [1] was -11.9 kcal/mol. For the same sequence, the Tm in series [2] came out at 57.6 °C.

Consider GACCTGGGAAACCAAGTC (((.(((....))).))), for which the folding enthalpy in series [1] was -29.7 kcal/mol. Also, in series [2], the Tm was found to be 33.4 °C.

In the case of GCATCTCGAAAGAGTTGC (((.(((....))).))), in series [1], the folding enthalpy was -33.9 kcal/mol. In addition, the Tm in series [2] was found to be 50.6 °C.

On to GGCCACGCGAAAGCGGCC (((..(((....)))))), for which the folding enthalpy in series [1] was -19 kcal/mol. Besides, the Tm in series [2] was determined as 62.5 °C.

As for CGCCCGGAAACGGTTGCG ((((((....)))..))), the folding enthalpy in series [1] was -25.5 kcal/mol. In addition, the Tm in series [2] came out at 48.6 °C.

Regarding GTCCCTCGAAAGAGTGAC (((.(((....))).))), the folding enthalpy in series [1] was -31.9 kcal/mol. For the same sequence, the Tm in series [2] was determined as 45.3 °C.

Turning to GCTCGCCCGAAAGGGAGC (((..(((....)))))), the folding enthalpy in series [1] was -16.8 kcal/mol. In addition, the Tm in series [2] came out at 48.4 °C.

For GGAGGCGAAAGCCTTCC ((((((....))).))), the folding enthalpy in series [1] is -13.5 kcal/mol. In addition, the Tm in series [2] turned out to be 57.9 °C.

For the sequence GCTCAGCGAAAGCGCAGC (((..((....))..))), in series [1], the folding enthalpy is -14.8 kcal/mol. Further, in series [2], the Tm was 45.7 °C.

As to CGCTGCGGAAACGCCGCG (((.(((....))).))), the folding enthalpy in series [1] is -29.1 kcal/mol. In addition, in series [2], the Tm was determined as 56.5 °C.

Regarding GCTATGCGAAAGCTTGGC ((.(.((....)).).)), in series [1], the folding enthalpy is -24.6 kcal/mol. Besides, the Tm in series [2] was 42.1 °C.

GATCCTCGGTAGGATC ((((((....)))))): the folding enthalpy in series [1] was -26.9 kcal/mol. The Tm in series [2] was 50.9 °C.

Consider GGGCCTGGAAACAAGCCC ((((.((....)).)))), for which the folding enthalpy in series [1] was -33.3 kcal/mol. For the same sequence, in series [2], the Tm was determined as 47.4 °C.

The values above are taken from the array DNA melting data of Ke et al. (doi:10.1101/2024.01.08.574731).
